Assay results reported in EPA's CvTdb concentration-time database.

Assays:
[1] = system: Mouse; test: concentration in plasma after dosing; details: 3 h; dosed: 2-Hydroxy-4-methoxybenzophenone; 50 mg/kg; iv; Male; B6C3F1
[2] = system: Rat; test: concentration in plasma after dosing; details: dosed: 2-Hydroxy-4-methoxybenzophenone, 100 mg/kg, oral, Female, F344
[3] = system: Mouse; test: concentration in plasma after dosing; details: 10 min; dosed: 2-Hydroxy-4-methoxybenzophenone; 250 mg/kg; oral; Male; B6C3F1
[4] = system: Mouse; test: concentration in plasma after dosing; details: 0.25 h; dosed: 2-Hydroxy-4-methoxybenzophenone; 250 mg/kg; oral; Male; B6C3F1
[5] = system: Mouse; test: concentration in plasma after dosing; details: 2 h; dosed: 2-Hydroxy-4-methoxybenzophenone; 250 mg/kg; oral; Female; B6C3F1
[6] = system: Rat; test: concentration in brain after dosing; details: 10 min; dosed: alpha-Thujone; 25 mg/kg; oral; Male; Harlan Sprague Dawley
[7] = system: Rat; test: concentration in brain after dosing; details: 3 h; dosed: alpha-Thujone; 25 mg/kg; oral; Male; Harlan Sprague Dawley
[8] = system: Rat; test: concentration in brain after dosing; details: 2 min; dosed: alpha-Thujone; 25 mg/kg; oral; Male; Harlan Sprague Dawley
[9] = system: Rat; test: concentration in plasma after dosing; details: 10 min; dosed: alpha-Thujone; 25 mg/kg; oral; Male; Harlan Sprague Dawley
[10] = system: Rat; test: concentration in plasma after dosing; details: 1.5 h; dosed: alpha-Thujone; 25 mg/kg; oral; Male; Harlan Sprague Dawley
[11] = system: Rat; test: concentration in plasma after dosing; details: 5 min; dosed: alpha-Thujone; 50 mg/kg; oral; Female; Harlan Sprague Dawley
[12] = system: Rat; test: concentration in kidney after dosing; details: 192 h; dosed: Perfluorohexane-1-sulphonic acid – potassium salt; 16 mg/kg; oral; Female; Harlan Sprague Dawley
[13] = system: Rat; test: concentration in kidney after dosing; details: 6 h; dosed: Perfluorohexane-1-sulphonic acid – potassium salt; 16 mg/kg; oral; Female; Harlan Sprague Dawley
[14] = system: Rat; test: concentration in kidney after dosing; details: 1200 h; dosed: Perfluorohexane-1-sulphonic acid – potassium salt; 16 mg/kg; oral; Male; Harlan Sprague Dawley
[15] = system: Rat; test: concentration in kidney after dosing; details: 24 h; dosed: Perfluorohexane-1-sulphonic acid – potassium salt; 16 mg/kg; oral; Female; Harlan Sprague Dawley
[16] = system: Rat; test: concentration in plasma after dosing; details: dosed: Methyleugenol, 37 mg/kg, oral, Male, F344/N
[17] = system: human; test: amount in urine after dosing (umol)
Method in brief: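 Data points giving concentration or amount against time came from published in vivo toxicokinetic studies and from two structured collections. PubMed searching, classifier screening and manual review located the studies. Most points were digitised from plot screenshots using WebPlotDigitizer, the rest were copied from tables, and all keep their reported units.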

[18] = system: Mouse; test: concentration in plasma after dosing; details: 5 min; dosed: 2,4-Dichlorophenoxyacetic acid; 2.0 mg/kg; oral; Male; B6C3F1
[19] = system: Mouse; test: concentration in plasma after dosing; details: dosed: 2,4-Dichlorophenoxyacetic acid, 2.0 mg/kg, oral, Male, B6C3F1
[20] = system: Rat; test: concentration in plasma after dosing; details: 3 h; dosed: Primidone; 80 mg/kg; oral; Male; F344
[21] = system: Rat; test: concentration in plasma after dosing; details: 12 h; dosed: Primidone; 130 mg/kg; oral; Male; Harlan Sprague Dawley
[22] = system: Rat; test: concentration in plasma after dosing; details: 9 h; dosed: Primidone; 30 mg/kg; oral; Female; F344
[23] = system: Rat; test: concentration in plasma after dosing; details: 0.25 h; dosed: Primidone; 80 mg/kg; oral; Female; F344

O=C(c1ccccc1)c1ccc(O)cc1O [2,4-Dihydroxybenzophenone]
concentration in plasma [1]: 232 ng/mL
concentration in plasma ([2]; 0.5 h): 255 ng/mL
concentration in plasma ([2]; 5 h): 46.6 ng/mL
concentration in plasma [3]: 415 ng/mL
concentration in plasma [4]: 1130 ng/mL
concentration in plasma [5]: 190 ng/mL

CC(C)[C@]12CC(=O)[C@H](C)[C@H]1C2 [alpha-Thujone]
concentration in brain [6]: 765 ng/g
concentration in brain [7]: 176 ng/g
concentration in brain [8]: 11.2 ng/g
concentration in plasma [9]: 243 ng/mL
concentration in plasma [10]: 130 ng/mL
concentration in plasma [11]: 201 ng/mL

O=S(=O)([O-])C(F)(F)C(F)(F)C(F)(F)C(F)(F)C(F)(F)C(F)(F)F.[K+] [Perfluorohexane-1-sulphonic acid – potassium salt]
concentration in kidney [12]: 1560 ng/g
concentration in kidney [13]: 36500 ng/g
concentration in kidney [14]: 2640 ng/g
concentration in kidney [15]: 24300 ng/g

C=CCc1ccc(OC)c(OC)c1 [Methyleugenol]
concentration in plasma ([16]; 5 min): 191 ng/mL
concentration in plasma ([16]; 2 h): 41.7 ng/mL

CC(C)(O)CO [2-methyl-1,2-propanediol]
amount in urine ([17]; 0 h, dosed: ethyl tert-butyl ether, 4.5 ppm, inhalation, duration: 4 hr): 0.545
amount in urine ([17]; 0 h, dosed: methyl tert-butyl ether, 5 mg, oral): 0.0411
amount in urine ([17]; 0 h, dosed: methyl tert-butyl ether, 4.5 ppm, inhalation, duration: 4 hr): 1.1
amount in urine ([17]; 0.1089 h, dosed: methyl tert-butyl ether, 38.7 ppm, inhalation, duration: 4 hr): 7.53
amount in urine ([17]; 0.1579 h, dosed: ethyl tert-butyl ether, 40.6 ppm, inhalation, duration: 4 hr): 3.98
amount in urine ([17]; 5.848 h, dosed: methyl tert-butyl ether, 15 mg, oral): 2.13
amount in urine ([17]; 5.975 h, dosed: ethyl tert-butyl ether, 4.5 ppm, inhalation, duration: 4 hr): 2.4
amount in urine ([17]; 6 h, dosed: ethyl tert-butyl ether, 40.6 ppm, inhalation, duration: 4 hr): 14.9
amount in urine ([17]; 6.195 h, dosed: methyl tert-butyl ether, 38.7 ppm, inhalation, duration: 4 hr): 37
amount in urine ([17]; 6.261 h, dosed: methyl tert-butyl ether, 4.5 ppm, inhalation, duration: 4 hr): 3.42
amount in urine ([17]; 6.268 h, dosed: methyl tert-butyl ether, 5 mg, oral): 0.795
amount in urine ([17]; 11.95 h, dosed: methyl tert-butyl ether, 38.7 ppm, inhalation, duration: 4 hr): 45.2
amount in urine ([17]; 12 h, dosed: ethyl tert-butyl ether, 40.6 ppm, inhalation, duration: 4 hr): 24.1
amount in urine ([17]; 12.1 h, dosed: methyl tert-butyl ether, 4.5 ppm, inhalation, duration: 4 hr): 4.96
amount in urine ([17]; 12.12 h, dosed: methyl tert-butyl ether, 5 mg, oral): 1.23
amount in urine ([17]; 12.12 h, dosed: methyl tert-butyl ether, 15 mg, oral): 3.38
amount in urine ([17]; 12.15 h, dosed: ethyl tert-butyl ether, 4.5 ppm, inhalation, duration: 4 hr): 2.89
amount in urine ([17]; 17.99 h, dosed: methyl tert-butyl ether, 15 mg, oral): 2.7
amount in urine ([17]; 18 h, dosed: ethyl tert-butyl ether, 40.6 ppm, inhalation, duration: 4 hr): 19.9
amount in urine ([17]; 18.07 h, dosed: ethyl tert-butyl ether, 4.5 ppm, inhalation, duration: 4 hr): 3.11
amount in urine ([17]; 18.16 h, dosed: methyl tert-butyl ether, 4.5 ppm, inhalation, duration: 4 hr): 2.54
amount in urine ([17]; 18.22 h, dosed: methyl tert-butyl ether, 38.7 ppm, inhalation, duration: 4 hr): 35.6
amount in urine ([17]; 18.39 h, dosed: methyl tert-butyl ether, 5 mg, oral): 1.15
amount in urine ([17]; 23.96 h, dosed: methyl tert-butyl ether, 38.7 ppm, inhalation, duration: 4 hr): 26
amount in urine ([17]; 24 h, dosed: ethyl tert-butyl ether, 40.6 ppm, inhalation, duration: 4 hr): 12.5
amount in urine ([17]; 24 h, dosed: methyl tert-butyl ether, 4.5 ppm, inhalation, duration: 4 hr): 3.2
amount in urine ([17]; 24.03 h, dosed: ethyl tert-butyl ether, 4.5 ppm, inhalation, duration: 4 hr): 2.35
amount in urine ([17]; 24.17 h, dosed: methyl tert-butyl ether, 15 mg, oral): 1.82
amount in urine ([17]; 24.44 h, dosed: methyl tert-butyl ether, 5 mg, oral): 0.658
amount in urine ([17]; 29.89 h, dosed: ethyl tert-butyl ether, 40.6 ppm, inhalation, duration: 4 hr): 7.97
amount in urine ([17]; 30.03 h, dosed: methyl tert-butyl ether, 15 mg, oral): 1.82
amount in urine ([17]; 30.14 h, dosed: methyl tert-butyl ether, 38.7 ppm, inhalation, duration: 4 hr): 28.1
amount in urine ([17]; 30.16 h, dosed: methyl tert-butyl ether, 4.5 ppm, inhalation, duration: 4 hr): 2.54
amount in urine ([17]; 30.2 h, dosed: ethyl tert-butyl ether, 4.5 ppm, inhalation, duration: 4 hr): 1.53
amount in urine ([17]; 30.29 h, dosed: methyl tert-butyl ether, 5 mg, oral): 0.616
amount in urine ([17]; 35.98 h, dosed: methyl tert-butyl ether, 38.7 ppm, inhalation, duration: 4 hr): 17.1
amount in urine ([17]; 36 h, dosed: methyl tert-butyl ether, 4.5 ppm, inhalation, duration: 4 hr): 1.32
amount in urine ([17]; 36.11 h, dosed: ethyl tert-butyl ether, 40.6 ppm, inhalation, duration: 4 hr): 7.37
amount in urine ([17]; 36.11 h, dosed: methyl tert-butyl ether, 15 mg, oral): 1.02
amount in urine ([17]; 36.16 h, dosed: ethyl tert-butyl ether, 4.5 ppm, inhalation, duration: 4 hr): 1.04
amount in urine ([17]; 36.35 h, dosed: methyl tert-butyl ether, 5 mg, oral): 0.384
amount in urine ([17]; 41.98 h, dosed: methyl tert-butyl ether, 15 mg, oral): 0.46
amount in urine ([17]; 42.11 h, dosed: ethyl tert-butyl ether, 40.6 ppm, inhalation, duration: 4 hr): 4.98
amount in urine ([17]; 42.12 h, dosed: ethyl tert-butyl ether, 4.5 ppm, inhalation, duration: 4 hr): 0.655
amount in urine ([17]; 42.15 h, dosed: methyl tert-butyl ether, 38.7 ppm, inhalation, duration: 4 hr): 8.9
amount in urine ([17]; 42.16 h, dosed: methyl tert-butyl ether, 4.5 ppm, inhalation, duration: 4 hr): 0.662
amount in urine ([17]; 42.2 h, dosed: methyl tert-butyl ether, 5 mg, oral): 0.233
amount in urine ([17]; 48 h, dosed: methyl tert-butyl ether, 38.7 ppm, inhalation, duration: 4 hr): 5.48
amount in urine ([17]; 48.05 h, dosed: methyl tert-butyl ether, 15 mg, oral): 0.462
amount in urine ([17]; 48.11 h, dosed: ethyl tert-butyl ether, 40.6 ppm, inhalation, duration: 4 hr): 3.19
amount in urine ([17]; 48.26 h, dosed: methyl tert-butyl ether, 5 mg, oral): 0.123
amount in urine ([17]; 48.3 h, dosed: ethyl tert-butyl ether, 4.5 ppm, inhalation, duration: 4 hr): 0.6
amount in urine ([17]; 53.91 h, dosed: methyl tert-butyl ether, 15 mg, oral): 0.224
amount in urine ([17]; 54.05 h, dosed: ethyl tert-butyl ether, 40.6 ppm, inhalation, duration: 4 hr): 2.39
amount in urine ([17]; 54.07 h, dosed: methyl tert-butyl ether, 38.7 ppm, inhalation, duration: 4 hr): 4.79
amount in urine ([17]; 54.42 h, dosed: methyl tert-butyl ether, 5 mg, oral): 0.123
amount in urine ([17]; 59.78 h, dosed: methyl tert-butyl ether, 15 mg, oral): 0.146
amount in urine ([17]; 60.03 h, dosed: methyl tert-butyl ether, 38.7 ppm, inhalation, duration: 4 hr): 3.42
amount in urine ([17]; 60.16 h, dosed: ethyl tert-butyl ether, 40.6 ppm, inhalation, duration: 4 hr): 2.19
amount in urine ([17]; 60.27 h, dosed: methyl tert-butyl ether, 5 mg, oral): 0.0411
amount in urine ([17]; 65.95 h, dosed: methyl tert-butyl ether, 15 mg, oral): 0.0276
amount in urine ([17]; 66.09 h, dosed: methyl tert-butyl ether, 38.7 ppm, inhalation, duration: 4 hr): 3.42
amount in urine ([17]; 66.11 h, dosed: ethyl tert-butyl ether, 40.6 ppm, inhalation, duration: 4 hr): 1.59
amount in urine ([17]; 71.95 h, dosed: methyl tert-butyl ether, 38.7 ppm, inhalation, duration: 4 hr): 1.37
amount in urine ([17]; 72.05 h, dosed: ethyl tert-butyl ether, 40.6 ppm, inhalation, duration: 4 hr): 1.59

O=C(O)COc1ccc(Cl)cc1Cl [2,4-Dichlorophenoxyacetic acid]
concentration in plasma [18]: 4560 ng/mL
concentration in plasma ([19]; 2.5 min): 2790 ng/mL
concentration in plasma ([19]; 10 min): 4900 ng/mL
concentration in plasma ([19]; 0.25 h): 3740 ng/mL
concentration in plasma ([19]; 0.5 h): 8570 ng/mL
concentration in plasma ([19]; 2 h): 2400 ng/mL
concentration in plasma ([19]; 3 h): 929 ng/mL

CCC1(c2ccccc2)C(=O)NCNC1=O [Primidone]
concentration in plasma [20]: 37200 ng/mL
concentration in plasma [21]: 17800 ng/mL
concentration in plasma [22]: 6000 ng/mL
concentration in plasma [23]: 25300 ng/mL
